# Key:
# [1] = T>MIC in methicillin-resistant Staphylococcus aureus 11888 infected CD1 neutropenic mouse at static dose of 22.6 mg/kg, sc administered every 6 hrs; assay type: functional; conditions: route subcutaneous
# [2] = T>MIC in methicillin-resistant Staphylococcus aureus 12248 infected CD1 neutropenic mouse at static dose of 29.2 mg/kg, sc administered every 6 hrs; assay type: functional; conditions: route subcutaneous
# [3] = T>MIC in methicillin-resistant Staphylococcus aureus 22115 infected CD1 neutropenic mouse at static dose of 16.9 mg/kg, sc administered every 6 hrs; assay type: functional; conditions: route subcutaneous
# [4] = T>MIC in Staphylococcus aureus ATCC 22923 infected CD1 neutropenic mouse at static dose of 2.03 mg/kg, sc administered every 6 hrs; assay type: functional; conditions: route subcutaneous
# Summary of the method: (§1)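 Neutropenic mice (cyclophosphamide i.p. 150 and 100 mg/kg, 4 and 1 days pre-infection) given 0.1 ml thigh inoculum (1:10 dilution of 10^8 CFU/ml), then treated from 2 h post-infection for 24 h with s.c. ceftobiprole medocaril (0.010–160 mg/kg) at varied intervals. Thigh CFU plated from homogenates. Static dose came from a sigmoid Hill model, and T>MIC was estimated from mouse PK and MIC.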
# [5] = T>MIC in Staphylococcus aureus ATCC 29213 infected CD1 neutropenic mouse at static dose of 3.78 mg/kg, sc administered every 6 hrs; assay type: functional; conditions: route subcutaneous; summary of the method: as §1
# [6] = T>MIC in Staphylococcus aureus ATCC Smith infected CD1 neutropenic mouse at static dose of 4.21 mg/kg, sc administered every 6 hrs; assay type: functional; conditions: route subcutaneous; summary of the method: as §1
# [7] = T>MIC in Escherichia coli ATCC 25922 infected CD1 neutropenic mouse at static dose of 8.25 mg/kg, sc administered every 6 hrs; assay type: functional; conditions: route subcutaneous; summary of the method: as §1
# [8] = T>MIC in Klebsiella pneumoniae infected CD1 neutropenic mouse at static dose of 6.61 mg/kg, sc administered every 6 hrs; assay type: functional; conditions: route subcutaneous; summary of the method: as §1
# [9] = T>MIC in Enterobacter cloacae 2249 infected CD1 neutropenic mouse at static dose of 22.2 mg/kg, sc administered every 3 hrs; assay type: functional; conditions: route subcutaneous; summary of the method: as §1
# [10] = T>MIC in Enterobacter cloacae 4567 infected CD1 neutropenic mouse at static dose of 3.28 mg/kg, sc administered every 3 hrs; assay type: functional; conditions: route subcutaneous; summary of the method: as §1
# [11] = T>MIC in Pseudomonas aeruginosa ATCC 27853 infected CD1 neutropenic mouse at static dose of 25.2 mg/kg, sc administered every 3 hrs; assay type: functional; conditions: route subcutaneous; summary of the method: as §1
# [12] = T>MIC in Streptococcus pneumoniae ATCC 10813 infected CD1 neutropenic mouse at 2-log kill dose of 0.552 mg/kg, sc administered every 6 hrs; assay type: functional; conditions: route subcutaneous
# [13] = T>MIC in Streptococcus pneumoniae MNO-418 infected CD1 neutropenic mouse at 2-log kill dose of 0.624 mg/kg, sc administered every 6 hrs; assay type: functional; conditions: route subcutaneous
# [14] = T>MIC in Streptococcus pneumoniae CDC-145 infected CD1 neutropenic mouse at 2-log kill dose of 3.27 mg/kg, sc administered every 6 hrs; assay type: functional; conditions: route subcutaneous
# [15] = T>MIC in Streptococcus pneumoniae CDC 1293 infected CD1 neutropenic mouse at 2-log kill dose of 3.55 mg/kg, sc administered every 6 hrs; assay type: functional; conditions: route subcutaneous
# [16] = T>MIC in Streptococcus pneumoniae CDC 1329 infected CD1 neutropenic mouse at 2-log kill dose of 5.51 mg/kg, sc administered every 6 hrs; assay type: functional; conditions: route subcutaneous
# [17] = T>MIC in Streptococcus pneumoniae CDC 673 infected CD1 neutropenic mouse at 2-log kill dose of 29 mg/kg, sc administered every 6 hrs; assay type: functional; conditions: route subcutaneous
# [18] = T>MIC in Staphylococcus aureus ATCC 33591 infected CD1 neutropenic mouse at 2-log kill dose of 15.3 mg/kg, sc administered every 6 hrs; assay type: functional; conditions: route subcutaneous
# [19] = T>MIC in methicillin-resistant Staphylococcus aureus WIS-1 infected CD1 neutropenic mouse at 2-log kill dose of 53.9 mg/kg, sc administered every 6 hrs; assay type: functional; conditions: route subcutaneous
# [20] = T>MIC in methicillin-resistant Staphylococcus aureus 11888 infected CD1 neutropenic mouse at 2-log kill dose of 40.2 mg/kg, sc administered every 6 hrs; assay type: functional; conditions: route subcutaneous
# [21] = T>MIC in methicillin-resistant Staphylococcus aureus 12248 infected CD1 neutropenic mouse at 2-log kill dose of 50.5 mg/kg, sc administered every 6 hrs; assay type: functional; conditions: route subcutaneous
# [22] = T>MIC in methicillin-resistant Staphylococcus aureus 22115 infected CD1 neutropenic mouse at 2-log kill dose of 34.4 mg/kg, sc administered every 6 hrs; assay type: functional; conditions: route subcutaneous
# [23] = T>MIC in Staphylococcus aureus […] infected CD1 neutropenic mouse at 2-log kill dose of 10.3 mg/kg, sc administered every 6 hrs; assay type: functional; conditions: route subcutaneous
# [24] = T>MIC in Staphylococcus aureus ATCC 29213 infected CD1 neutropenic mouse at 2-log kill dose of 15.4 mg/kg, sc administered every 6 hrs; assay type: functional; conditions: route subcutaneous
# [25] = T>MIC in Staphylococcus aureus ATCC Smith infected CD1 neutropenic mouse at 2-log kill dose of 9.60 mg/kg, sc administered every 6 hrs; assay type: functional; conditions: dose 9.6 mg/kg; route subcutaneous
# [26] = T>MIC in Escherichia coli ATCC 25922 infected CD1 neutropenic mouse at 2-log kill dose of 42.4 mg/kg, sc administered every 6 hrs; assay type: functional; conditions: route subcutaneous
# [27] = T>MIC in Klebsiella pneumoniae infected CD1 neutropenic mouse at 2-log kill dose of 43.8 mg/kg, sc administered every 6 hrs; assay type: functional; conditions: route subcutaneous
# [28] = T>MIC in Enterobacter cloacae 2249 infected CD1 neutropenic mouse at 2-log kill dose of 155 mg/kg, sc administered every 3 hrs; assay type: functional; conditions: route subcutaneous
# [29] = T>MIC in Enterobacter cloacae 4567 infected CD1 neutropenic mouse at 2-log kill dose of 4.67 mg/kg, sc administered every 3 hrs; assay type: functional; conditions: route subcutaneous
# [30] = T>MIC in Pseudomonas aeruginosa ATCC 27853 infected CD1 neutropenic mouse at 2-log kill dose of 110 mg/kg, sc administered every 3 hrs; assay type: functional; conditions: route subcutaneous
# [31] = AUC in CD1 neutropenic mouse with bacterial infection in thigh at 10 mg/kg, sc; conditions: plasma
# [32] = Cmax in CD1 neutropenic mouse with bacterial infection in thigh at 10 mg/kg, sc; conditions: in vivo
# [33] = Half life in CD1 neutropenic mouse with bacterial infection in thigh at 10 mg/kg, sc; conditions: in vivo
smiles,measurement,setting,value
Nc1nc(/C(=N/O)C(=O)N[C@@H]2C(=O)N3C(C(=O)O)=C(/C=C4\CCN([C@@H]5CCNC5)C4=O)CS[C@H]23)ns1 [CEFTOBIPROLE],fT>MIC,[1],22.5%
same,fT>MIC,[2],24.5%
same,fT>MIC,[3],25.4%
same,fT>MIC,[4],14.1%
same,fT>MIC,[5],18.9%
same,fT>MIC,[6],19.6%
same,fT>MIC,[7],41.9%
same,fT>MIC,[8],41.2%
same,fT>MIC,[9],44.6%
same,fT>MIC,[10],35.6%
same,fT>MIC,[11],46.7%
same,fT>MIC,[12],24.8%
same,fT>MIC,[13],31.8%
same,fT>MIC,[14],23%
same,fT>MIC,[15],18.4%
same,fT>MIC,[16],27%
same,fT>MIC,[17],29.7%
same,fT>MIC,[18],24.4%
same,fT>MIC,[19],39.1%
same,fT>MIC,[20],27.4%
same,fT>MIC,[21],31.6%
same,fT>MIC,[22],29.6%
same,fT>MIC,[23],26.5%
same,fT>MIC,[24],29.9%
same,fT>MIC,[25],25.9%
same,fT>MIC,[26],57.8%
same,fT>MIC,[27],59.2%
same,fT>MIC,[28],100%
same,fT>MIC,[29],40.9%
same,fT>MIC,[30],98.8%
same,AUC at 10 mg/kg,[31],5850 ng·h/mL
same,Cmax,[32],10800 ng/mL
same,half-life,[33],19 min
